≈ marks a conversion by molar mass, not a printed value.
Key:
Format in all cases: functional
Escherichia coli [1] = experiment: Antimicrobial activity against Escherichia coli DH5-alpha pYW1 transformants expressing KPC2 gene by agar dilution method; conditions: DH5alpha
In short: (§1)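 Agar dilution MIC testing run per CLSI (formerly NCCLS) guidelines. Where an agent was combined with clavulanic acid, the clavulanic acid was held at a fixed 4 μg/ml.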

Escherichia coli [2] = experiment: Antimicrobial activity against Escherichia coli DH5-alpha with pYW2 expressing KPC2 and TEM1 gene by agar dilution method; conditions: DH5alpha; in short: as §1
Escherichia coli [3] = experiment: Antimicrobial activity against Escherichia coli DH5alpha by agar dilution method; in short: as §1
Escherichia coli [4] = experiment: Antimicrobial activity against Escherichia coli DH5-alpha with pGEM-T EASY expressing TEM1 gene by agar dilution method; conditions: DH5alpha; in short: as §1
Klebsiella pneumoniae = experiment: Antimicrobial activity against carbapenem-resistant Klebsiella pneumoniae ZR01 from patient sputum by agar dilution method; in short: as §1

Compound	MIC (Escherichia coli [1]) [µg/mL]	MIC (Escherichia coli [2]) [µg/mL]	MIC (Escherichia coli [3]) [µg/mL]	MIC (Escherichia coli [4]) [µg/mL]	MIC (Klebsiella pneumoniae) [µg/mL]
NCC[C@H](O)C(=O)N[C@@H]1C[C@H](N)[C@@H](O[C@H]2O[C@H](CN)[C@@H](O)[C@H](O)[C@H]2O)[C@H](O)[C@H]1O[C@H]1O[C@H](CO)[C@@H](O)[C@H](N)[C@H]1O [AMIKACIN]	1 (≈ 1.71 µM)	1 (≈ 1.71 µM)	1 (≈ 1.71 µM)	1 (≈ 1.71 µM)	> 256
C[C@H]1[C@H](NC(=O)/C(=N\OC(C)(C)C(=O)O)c2csc(N)n2)C(=O)N1S(=O)(=O)O [AZTREONAM]	32 (≈ 73.5 µM)	64 (≈ 147 µM)			> 256
CO/N=C(\C(=O)N[C@@H]1C(=O)N2C(C(=O)[O-])=C(C[N+]3(C)CCCC3)CS[C@H]12)c1csc(N)n1 [CEFEPIME]	2 (≈ 4.16 µM)		0.032 (≈ 0.0666 µM)	0.125 (≈ 0.26 µM)	> 256
CO/N=C(\C(=O)N[C@@H]1C(=O)N2C(C(=O)O)=C(COC(C)=O)CS[C@H]12)c1csc(N)n1 [CEFOTAXIME]	4 (≈ 8.78 µM)	32 (≈ 70.3 µM)	0.094 (≈ 0.206 µM)	0.094 (≈ 0.206 µM)	> 256
CC(C)(O/N=C(\C(=O)N[C@@H]1C(=O)N2C(C(=O)[O-])=C(C[n+]3ccccc3)CS[C@H]12)c1csc(N)n1)C(=O)O [CEFTAZIDIME]	4 (≈ 7.32 µM)	32 (≈ 58.5 µM)	0.25 (≈ 0.457 µM)	0.5 (≈ 0.915 µM)	> 256
CO/N=C(\C(=O)N[C@@H]1C(=O)N2C(C(=O)O)=C(CSc3nc(=O)c(O)nn3C)CS[C@H]12)c1csc(N)n1 [CEFTRIAXONE]	8 (≈ 14.4 µM)	64 (≈ 115 µM)	0.094 (≈ 0.169 µM)	0.094 (≈ 0.169 µM)	> 256
O=C(O)c1cn(C2CC2)c2cc(N3CCNCC3)c(F)cc2c1=O [CIPROFLOXACIN]					> 32
C[C@@H](O)[C@H]1C(=O)N2C(C(=O)O)=C(S[C@@H]3CN[C@H](C(=O)Nc4cccc(C(=O)O)c4)C3)[C@H](C)[C@H]12 [ERTAPENEM]	0.5 (≈ 1.05 µM)	2 (≈ 4.21 µM)	0.008 (≈ 0.0168 µM)	0.012 (≈ 0.0252 µM)	> 256
C[C@@H](O)[C@H]1C(=O)N2C(C(=O)O)=C(SCCNC=N)C[C@H]12 [IMIPENEM ANHYDROUS]	4 (≈ 13.4 µM)	8 (≈ 26.7 µM)			> 32
C[C@@H](O)[C@H]1C(=O)N2C(C(=O)O)=C(S[C@@H]3CN[C@H](C(=O)N(C)C)C3)[C@H](C)[C@H]12 [MEROPENEM]	4 (≈ 10.4 µM)	4 (≈ 10.4 µM)	0.06 (≈ 0.156 µM)	0.06 (≈ 0.156 µM)	> 32
CO[C@H]1/C=C/O[C@@]2(C)Oc3c(C)c(O)c4c(O)c(c(/C=N/N5CCN(C)CC5)c(O)c4c3C2=O)NC(=O)/C(C)=C\C=C\[C@H](C)[C@H](O)[C@@H](C)[C@@H](O)[C@@H](C)[C@H](OC(C)=O)[C@@H]1C [RIFAMPIN]	16 (≈ 19.4 µM)	16 (≈ 19.4 µM)	16 (≈ 19.4 µM)	16 (≈ 19.4 µM)	16 (≈ 19.4 µM)
COLISTIN	0.5	0.5	0.5	0.5	0.5
POLYMYXIN B	1	1	1	1	2
